# Hits are enriched below; roughly 1.7% of the tested compounds scored in any of these assays.
# ZTA DNA inh = ZTA (EBV) inhibition in EBNA-1 counter-screen | P03206 | AID 2234 | actives 0.15% (n = 320,000) | ZTA-DNA binding, fluorescence polarization | inhibition, % at 11 µM; in the data active means inhibition above about 33%
# EBNA-1 inh = blocks EBNA-1 binding to DNA. EBNA-1 DNA binding, fluorescence polarization. inhibition, % at 14.8 µM. actives 0.34% (n = 300,000). AID 1950; in the data active means inhibition above about 28%
# Apaf1 inhib = inhibitors of human Apaf-1 apoptosome; reconstituted apoptosome caspase-3 activity, DEVD-Rh110 fluorescence; actives 0.71% (n = 330,000); O14727; inhibition, % at 20 µM; active means inhibition of at least 40% at 20 µM
#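 System – cell-free apoptosome with Apaf-1, procaspase-3 and caspase-9 · Buffer or medium – pH 7.5 Hepes buffer with CHAPS, BSA, DTT · Also added – cytochrome c with DEVD-Rh110 · Times – 30 min compound preincubation, 50 min activation, room temperature · Technique – Rh110 fluorescence intensity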
# PREPL inh = inhibitors of human prolyl oligopeptidase-like enzyme PREPL; inhibition, % at 5.96 µM; actives 0.68% (n = 320,000); recombinant PREPL, fluorescence polarization activity-based probe; AID 2751; in the data active means inhibition above about 43%
# UBC13 polyUb = human UBC13 polyubiquitination inhibition; actives 0.47% (n = 330,000); P61088; UBC13 polyubiquitin chain formation, TR-FRET; inhibition, % at 20 µM; AID 485273; in the data active means inhibition above about 45%, passing the limit was not always enough; inconclusive means no clear call, values can overlap the other calls
# Target sequence (P61088 whole entry, looked up): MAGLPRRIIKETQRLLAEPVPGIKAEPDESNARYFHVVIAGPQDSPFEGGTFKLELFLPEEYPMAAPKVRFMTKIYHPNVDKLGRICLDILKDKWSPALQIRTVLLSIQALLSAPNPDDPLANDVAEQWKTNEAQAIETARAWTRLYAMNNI
# Casp3 UBC13 ctr = inhibits human caspase-3 in UBC13 counter-screen | shares compounds with UBC13 polyUb | Recombinant caspase-3, Caspase-Glo 3/7 luminescence, 60 min | inhibition, % at 20 µM | actives 4% (n = 1,400) | AID 488856;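 active means mean inhibition across replicates above about 26%, limit read from the data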
# Target sequence (P42574 whole entry, looked up): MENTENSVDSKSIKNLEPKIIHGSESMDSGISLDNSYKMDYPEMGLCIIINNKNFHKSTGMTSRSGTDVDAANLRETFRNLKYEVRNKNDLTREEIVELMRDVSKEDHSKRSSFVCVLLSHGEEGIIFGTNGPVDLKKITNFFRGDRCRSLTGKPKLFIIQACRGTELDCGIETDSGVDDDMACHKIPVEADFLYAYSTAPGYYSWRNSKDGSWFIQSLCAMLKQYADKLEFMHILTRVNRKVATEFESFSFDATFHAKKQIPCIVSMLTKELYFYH
# UBC13 conf = human UBC13 polyubiquitin inhibition, confirmed; shares compounds with UBC13 polyUb; actives 68% (n = 1,400); inhibition, % at 10 µM; UBC13 polyubiquitination, TR-FRET, biochemical; in the data active means inhibition above about 45%; inconclusive means no clear call, values can overlap the other calls
# Numbers stand for hits; . = inactive; ? = inconclusive; / = no result given.
SMILES,ZTA DNA inh,EBNA-1 inh,Apaf1 inhib,PREPL inh,UBC13 polyUb,Casp3 UBC13 ctr,UBC13 conf
O=C(CCc1ccccc1)Nc1ccccc1C(=O)N1CCOCC1,.,.,.,.,.,/,/
COc1ccc(CC(=O)OCc2csc(CC(=O)Nc3ccc(C)cc3)n2)cc1,/,/,.,.,.,/,/
CCOC(=O)C1CCN(C(=O)c2cc3c(OC)c(OC)c(OC)cc3[nH]2)CC1,.,.,.,.,.,/,/
COC(=O)C1=C(C)N(Cc2ccccc2)C(=NCc2cccc(Cl)c2)N[C@H]1c1cccc(F)c1,/,/,67,.,72,.,86
Cc1ccc(CN2CCSc3ccc(C(=O)NC4CCN(Cc5ccccc5)CC4)cc32)cc1,.,.,.,.,62,.,?
COc1cc(C#Cc2c(-c3cncn3C)n(C)c3ccc(Br)cc23)cc(OC)c1,/,/,.,.,46,.,.
COCCNCCCCOc1ccccc1-c1ccccc1,.,.,.,.,.,/,/
COc1ccc(OCC(=O)NNC(=S)NC(=O)c2ccc([N+](=O)[O-])cc2)cc1,.,.,.,.,60,.,.
CCOC(=O)c1cc(-c2ccncc2)nc2c1c(C)nn2C,.,.,.,.,113,.,?
Cc1ccc(NS(=O)(=O)c2ccc(OCC(=O)NCc3ccccn3)cc2)cc1,.,.,.,.,.,/,/
Cc1cccc2c1-c1sc(C(=O)NCCCN3CCC(C)CC3)cc1CO2,.,.,.,.,53,.,86
O=C(O)COc1ccc(/C=C/C(=O)c2ccc3ccccc3c2)cc1,.,.,.,.,.,/,/
CCOC(=O)c1cc(-c2ccc(OC)cc2F)nc2c1c(C)nn2CCC#N,.,.,.,.,49,.,.
CCN1CCN(C(=O)c2cc(-c3ccc(Cl)s3)nc3ccccc23)CC1,/,/,.,/,.,/,/
COc1ccc(/C=C/C(=O)Nc2c(C)nn(C)c2C)cc1COc1ccc(Cl)cc1Br,.,.,.,.,60,.,63
CCCCN1C(=O)Cc2c1nc(N)c1c(N)nc(N(CCC)CCC)c(C#N)c21,.,.,/,.,/,/,/
C#CCOCCOCCOCCNc1nc(N2CCN(C(=O)[C@H]([C@@H](C)CC)n3cc(CCCCN)nn3)CC2)nc(N2CCN(C(=O)[C@H](C)n3cc(CCC(=O)O)nn3)CC2)n1,.,.,.,.,.,/,/
CCN1CCN(Cc2ccc(NC(=O)c3ccc(C)c(/C=C/c4cnc(Nc5cc(N6CCNCC6)nc(C)n5)cn4)c3)cc2C(F)(F)F)CC1,.,.,.,.,122.9,.,116.4
CC(C)Oc1ccc(Cl)cc1Nc1nc(NCCO)nc(N2CCCC2)n1,.,.,.,.,60,.,.
CCN(CC)CCNC(=O)c1cc2c(s1)-c1ccccc1SC2,.,.,.,.,50,.,53
Cc1ccc(OCCCC(=O)Nc2ccc(S(=O)(=O)N3CCOCC3)cc2)cc1,.,/,.,.,56.0,.,.
CCCCCc1cc(=O)oc2c(C(CCN(CC)CC)c3cc(OC)c(OC)c(OC)c3)c(OC)cc(OC)c12 (stereo not given),.,.,.,.,85,.,73
Cc1ccc(Cn2nnc3c(=O)[nH]c(C4CCN(S(=O)(=O)Cc5ccccc5)CC4)nc32)cc1,.,.,.,.,.,/,/
Cc1ccc(-c2noc(CN(C(=O)c3cccs3)C(C)C)n2)cc1,.,.,.,.,.,/,/
Cc1sc2ncnc(N)c2c1C,.,.,.,.,61,.,49
SMILES,ZTA DNA inh,EBNA-1 inh,Apaf1 inhib,PREPL inh,UBC13 polyUb,Casp3 UBC13 ctr,UBC13 conf
COC/C=C/C1=CC2=CC(=O)C(C)(OC(=O)c3cnc4ccccc4n3)C(=O)C2=CN1CCc1ccccn1 (stereo not given),.,.,.,.,.,/,/
CCOC(=O)CNC(=O)c1ccc(Br)s1,.,.,.,.,.,/,/
CC(Oc1ccc2c(c1)oc(=O)c1ccccc12)C(=O)NCCCN1CCOCC1 (stereo not given),.,.,.,.,.,/,/
COc1ccccc1NS(=O)(=O)c1cccc(C(=O)NNC(=O)c2ccc(Cl)nc2)c1,/,/,.,.,45.2,.,.
COc1ccccc1NC(=S)N(Cc1ccco1)Cc1cc2ccc(C)c(C)c2[nH]c1=O,.,.,.,.,.,/,/
COc1ccccc1C(=O)C1CCCN(C(=O)C2=CC(=O)CC(C)(C)O2)C1 (stereo not given),.,.,.,.,.,/,/
Cc1cc(NC(=O)CSCc2nc(-c3cccc(F)c3)oc2C)no1,.,.,.,.,.,/,/
COc1cc(-c2nc(C(=O)NC3CCN(Cc4ccccc4)CC3)cc3c2[nH]c2ccccc23)cc(OC)c1OC,.,.,41,.,56,.,49
CCN(Cc1ccccc1)C(=O)c1nn(-c2ccc(OC)cc2)c(=O)c2c1c1ccccc1n2C,.,.,.,.,45,.,?
COc1ccc(C(=O)OCC(=O)NC2CCCCCC2)cc1OC,.,/,.,.,66,.,.
CCCOc1ccc(C(=O)NNC(=S)NC(=O)CC)cc1,.,.,.,.,66,.,83
CC(C)CN(C(=O)CSc1ccc2c(c1)OCCO2)c1c(N)n(CC(C)C)c(=O)[nH]c1=O,.,/,.,.,.,/,/
COc1ccc(NC(=O)c2nc[nH]c2C(=O)NCc2ccccc2)cc1,.,.,.,.,60.0,.,.
CCCn1c(N2CCN(CC(=O)Nc3ccc4c(c3)OCCO4)CC2)nc2ccccc21,.,.,.,.,.,/,/
COc1ccc(C(CNC(=O)c2ccc(-c3nc4ccccc4s3)o2)N2CCCC2)cc1 (stereo not given),.,/,.,.,61,.,53
CCN1CCN(Cc2ccc(NC(=O)c3ccc(C)c(NC(=O)c4ccno4)c3)cc2C(F)(F)F)CC1,.,.,.,.,.,/,/
C/C(=C\c1ccccc1F)C1Nc2cccc3cccc(c23)N1,.,/,.,.,.,/,/
COC(=O)C(C(=O)Nc1nc2ccccc2s1)C1CCCC1 (stereo not given),.,.,.,.,.,/,/
O=C(c1ccco1)N1CCCC(c2nc3c(nnn3Cc3ccc(Cl)cc3Cl)c(=O)[nH]2)C1 (stereo not given),.,.,.,.,.,/,/
CCCCCc1cc(=O)oc2c(C(CCN3CCN(c4ccccc4)CC3)c3ccc(N(C)C)cc3)c(OC)cc(OC)c12 (stereo not given),.,.,.,.,.,/,/
CCCCOc1ccc(Cl)cc1Nc1nc(NCCO)nc(N2CCCC2)n1,.,.,.,.,60,.,.
Cc1ccc(CNC(=O)CSc2ncc(C(=O)Nc3ccccc3)c(=O)n2C)cc1,.,.,.,.,55,95,63
CCOc1ccc2nc(N/C(N)=N/C(=S)Nc3ccc(C)c(C)c3)nc(C)c2c1,.,.,.,.,.,/,/
CN(C)CCNC=C(C(=O)Nc1ccc(Cl)cc1Cl)C(=O)Nc1ccc(Cl)cc1Cl,.,.,.,.,56,.,80

# Bioassay records (PubChem BioAssay)
